Calls of active or inactive are those of the source. The calls are words filed in the database; no cut-off is given here.
Assays:
Bone [1] = test: Biodistribution in ICR mouse bone at 925 KBq, iv after 30 mins by gamma counting; type: ADME, organism-based, Bone element; conditions: in vivo, 0.5 h
Outline: (§1)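 The ¹⁸F tracer was given iv to normal ICR mice (n = 6 per time point). Animals were killed by cardiac excision under isoflurane at 2 or 30 min. Organs were removed, weighed and γ-counted. %dose/g was calculated against counts of a 100-fold diluted aliquot of the injectate (1% of initial dose), counted at the same time.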

Brain [2] = test: Biodistribution in ICR mouse brain at 925 KBq, iv after 2 mins by gamma counting; type: ADME, organism-based; conditions: in vivo; outline: as §1
Liver [3] = test: Biodistribution in ICR mouse liver at 925 KBq, iv after 2 mins by gamma counting; type: ADME, organism-based; conditions: in vivo; outline: as §1
Muscle tissue [4] = test: Biodistribution in ICR mouse muscle at 925 KBq, iv after 30 mins by gamma counting; type: ADME, organism-based; conditions: in vivo, 0.5 h; outline: as §1
Kidney [5] = test: Biodistribution in ICR mouse kidney at 925 KBq, iv after 30 mins by gamma counting; type: ADME, organism-based; conditions: in vivo, 0.5 h; outline: as §1
Muscle tissue [6] = test: Biodistribution in ICR mouse muscle at 925 KBq, iv after 2 mins by gamma counting; type: ADME, organism-based; conditions: in vivo; outline: as §1
Blood [7] = test: Biodistribution in ICR mouse blood at 925 KBq, iv after 2 mins by gamma counting; type: ADME, organism-based; conditions: in vivo; outline: as §1
Kidney [8] = test: Biodistribution in ICR mouse kidney at 925 KBq, iv after 2 mins by gamma counting; type: ADME, organism-based; conditions: in vivo; outline: as §1
Liver [9] = test: Biodistribution in ICR mouse liver at 925 KBq, iv after 30 mins by gamma counting; type: ADME, organism-based; conditions: in vivo, 0.5 h; outline: as §1
Blood [10] = test: Biodistribution in ICR mouse blood at 925 KBq, iv after 30 mins by gamma counting; type: ADME, organism-based; conditions: in vivo, 0.5 h; outline: as §1
Bone [11] = test: Biodistribution in ICR mouse bone at 925 KBq, iv after 2 mins by gamma counting; type: ADME, organism-based, Bone element; conditions: in vivo; outline: as §1
Brain [12] = test: Biodistribution in ICR mouse brain at 925 KBq, iv after 30 mins by gamma counting; type: ADME, organism-based; conditions: in vivo, 0.5 h; outline: as §1
[13] = target: T1, Amyloid-beta precursor protein (Homo sapiens, UniProt P05067); test: Displacement of [18F]-amyvid from amyloid-beta aggregates in alzheimer's disease patient brain homogenates after 1 hr; type: tissue-based
T1 sequence (P05067 whole entry): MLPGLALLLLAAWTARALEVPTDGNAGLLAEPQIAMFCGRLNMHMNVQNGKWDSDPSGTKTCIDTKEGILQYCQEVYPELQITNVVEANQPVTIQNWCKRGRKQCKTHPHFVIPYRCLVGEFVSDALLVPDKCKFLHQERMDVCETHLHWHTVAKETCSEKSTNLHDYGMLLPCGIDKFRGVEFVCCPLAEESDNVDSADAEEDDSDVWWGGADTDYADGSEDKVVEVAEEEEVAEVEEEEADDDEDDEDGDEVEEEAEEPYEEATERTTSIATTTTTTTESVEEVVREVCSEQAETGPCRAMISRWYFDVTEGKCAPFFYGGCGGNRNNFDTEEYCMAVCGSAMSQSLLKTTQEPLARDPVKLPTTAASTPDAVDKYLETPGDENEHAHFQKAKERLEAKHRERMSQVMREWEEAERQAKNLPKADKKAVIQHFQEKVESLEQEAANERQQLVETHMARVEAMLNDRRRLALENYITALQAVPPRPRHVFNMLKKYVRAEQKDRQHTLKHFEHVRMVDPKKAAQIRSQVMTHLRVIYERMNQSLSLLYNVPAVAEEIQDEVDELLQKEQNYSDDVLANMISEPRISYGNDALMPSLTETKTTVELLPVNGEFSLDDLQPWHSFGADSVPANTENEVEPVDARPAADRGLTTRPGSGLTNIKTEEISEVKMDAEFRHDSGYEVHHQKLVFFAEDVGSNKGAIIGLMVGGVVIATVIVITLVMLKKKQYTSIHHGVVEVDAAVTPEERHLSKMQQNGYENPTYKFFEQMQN
Outline: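 Competition binding in post-mortem AD brain tissue homogenates against [¹⁸F]5 bound to Aβ aggregates. Results are expressed as inhibition constants (Ki, nM).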

[14] = target: T1, Amyloid-beta precursor protein; test: Binding affinity to amyloid-beta plaque in parenchymal region of normal human brain after 1 hr; type: tissue-based; conditions: tested as the 18F-labelled form
Outline: (§2)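 Post-mortem occipital sections (20 μm) from frozen brains of confirmed CAA, AD and control subjects. The ¹⁸F-labelled tracer was applied in 40% ethanol for 1 h. Sections were washed twice for 2 min in saturated Li₂CO₃/40% ethanol, once for 2 min in 40% ethanol, then rinsed 30 s in water. Dried sections were exposed to film for 12−18 h and the images digitized.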

[15] = target: T1, Amyloid-beta precursor protein; test: Binding affinity to amyloid-beta plaque in cerebral blood vessels of normal human cerebral amyloid angiopathy region of brain after 1 hr; type: tissue-based; conditions: tested as the 18F-labelled form; outline: as §2
[16] = target: T1, Amyloid-beta precursor protein; test: Binding affinity to amyloid-beta plaque in cerebral blood vessels of alzheimer's disease patient cerebral amyloid angiopathy region of brain after 1 hr; type: tissue-based; conditions: tested as the 18F-labelled form; outline: as §2
[17] = target: T1, Amyloid-beta precursor protein; test: Binding affinity to amyloid-beta plaque in cerebral blood vessels of alzheimer's disease patient cerebral amyloid angiopathy region of brain after 1 hr by thioflavin S staining; type: tissue-based; conditions: tested as the 18F-labelled form
Outline: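 Adjacent brain sections were fixed 1 h in 10% neutral buffered formalin. Staining was with 0.025% thioflavin S in 40% ethanol for 3−5 min, then differentiation in 50% ethanol. Sections were viewed by fluorescence microscopy.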

[18] = target: T1, Amyloid-beta precursor protein; test: Binding affinity to amyloid-beta plaque in cerebral blood vessels of alzheimer's disease patient cerebral amyloid angiopathy region of brain after 1 hr by autoradiography; type: tissue-based; conditions: tested as the 18F-labelled form; outline: as §2
[19] = target: T1, Amyloid-beta precursor protein; test: Binding affinity to amyloid-beta plaque in parenchymal region of alzheimer's disease patient brain after 1 hr; conditions: tested as the 18F-labelled form; outline: as §2

Row | Compound | Drug uptake (Bone [1]) | Drug uptake (Brain [2]) | Drug uptake (Liver [3]) | Drug uptake (Muscle tissue [4]) | Drug uptake (Kidney [5]) | Drug uptake (Muscle tissue [6]) | Drug uptake (Blood [7]) | Drug uptake (Kidney [8]) | Drug uptake (Liver [9]) | Drug uptake (Blood [10]) | Drug uptake (Bone [11]) | Drug uptake (Brain [12]) | Ki [13] | further results
1 | CNc1ccc(/C=C/c2ccc(OCCOCCOCC[18F])nc2)cc1 [FLORBETAPIR F 18] | 1.22 % ID/g | 7.77 % ID/g | 21.5 % ID/g | 1.78 % ID/g | 6.31 % ID/g | 1.06 % ID/g | 3.14 % ID/g | 10.9 % ID/g | 12.9 % ID/g | 2.8 % ID/g | 1.43 % ID/g | 1.59 % ID/g | – | –
2 | CNc1ccc(-c2nc3ccc(O)cc3s2)cc1[18F] [FLUTEMETAMOL F 18] | – | – | – | – | – | – | – | – | – | – | – | – | 0.74 nM | –
3 | CNc1ccc(/C=C/c2ccc(OCCOCCOCCOCCOCCOCCOCC(COCCOCCOCCOCCOCCOCCOc3ccc(/C=C/c4ccc(NC)cc4)cn3)OCC[18F])nc2)cc1 | 1.36 % ID/g | 0.29 % ID/g | 30.2 % ID/g | 1.29 % ID/g | 11.7 % ID/g | 0.65 % ID/g | 3.12 % ID/g | 13.7 % ID/g | 16 % ID/g | 1.4 % ID/g | 1.06 % ID/g | 0.38 % ID/g | – | –
4 | CN(C(=O)OC(C)(C)C)c1ccc(/C=C/c2ccc(OCCOCCOCCOCCOCC(COCCOCCOCCOCCOc3ccc(/C=C/c4ccc(N(C)C(=O)OC(C)(C)C)cc4)cn3)OCCF)nc2)cc1 | – | – | – | – | – | – | – | – | – | – | – | – | > 1000 nM | –
5 | CNc1ccc(/C=C/c2ccc(OCCOCCOCC[18F])cc2)cc1 [FLORBETABEN F18] | – | – | – | – | – | – | – | – | – | – | – | – | 2.22 nM | –
6 | CNc1ccc(/C=C/c2ccc(OCCOCCOCCOCCNC(=O)CN(CC(=O)NCCOCCOCCOCCOc3ccc(/C=C/c4ccc(NC)cc4)cn3)C(=O)COCCOCCOCCF)nc2)cc1 | – | – | – | – | – | – | – | – | – | – | – | – | 71.2 nM | –
7 | CNc1ccc(/C=C/c2ccc(OCCOCCOCCOCCn3cc(COCC(COCCOCCOCCF)(COCc4cn(CCOCCOCCOCCOc5ccc(/C=C/c6ccc(NC)cc6)cn5)nn4)COCc4cn(CCOCCOCCOCCOc5ccc(/C=C/c6ccc(NC)cc6)cn5)nn4)nn3)nc2)cc1 | – | – | – | – | – | – | – | – | – | – | – | – | 468 nM | –
8 | CNc1ccc(/C=C/c2ccc(OCCOCCOCCF)nc2)cc1 | – | – | – | – | – | – | – | – | – | – | – | – | – | Activity [14]: inactive; Activity [15]: inactive; Activity [16]: Active; Activity [19]: Active

Continued, in another order:

Row | Drug uptake (Bone [1]) | Drug uptake (Brain [2]) | Drug uptake (Liver [3]) | Drug uptake (Muscle tissue [4]) | Drug uptake (Kidney [5]) | Drug uptake (Muscle tissue [6]) | Drug uptake (Blood [7]) | Drug uptake (Kidney [8]) | Drug uptake (Liver [9]) | Drug uptake (Blood [10]) | Drug uptake (Bone [11]) | Drug uptake (Brain [12]) | Ki [13] | Compound | further results
9 | 1.8 % ID/g | 0.4 % ID/g | 33.5 % ID/g | 1.62 % ID/g | 13.4 % ID/g | 1.3 % ID/g | 2.55 % ID/g | 14.9 % ID/g | 20 % ID/g | 1.32 % ID/g | 1.64 % ID/g | 0.34 % ID/g | – | CNc1ccc(/C=C/c2ccc(OCCOCCOCCOCCOCCOCC(COCCOCCOCCOCCOCCOc3ccc(/C=C/c4ccc(NC)cc4)cn3)OCC[18F])nc2)cc1 | –
10 | – | – | – | – | – | – | – | – | – | – | – | – | 3.86 nM | CNc1ccc(/C=C/c2ccc(OCCOCCOCCOCCOCCOCCOCC(COCCOCCOCCOCCOCCOCCOc3ccc(/C=C/c4ccc(NC)cc4)cn3)OCCF)nc2)cc1 | –
11 | – | – | – | – | – | – | – | – | – | – | – | – | 7.71 nM | CNc1ccc(/C=C/c2ccc(OCCOCCOCCOCCOCCOCC(COCCOCCOCCOCCOCCOc3ccc(/C=C/c4ccc(NC)cc4)cn3)OCCF)nc2)cc1 | –
12 | – | – | – | – | – | – | – | – | – | – | – | – | 3.24 nM | CNc1ccc(/C=C/c2ccc(OCCOCCOCCOCCOCC(COCCOCCOCCOCCOc3ccc(/C=C/c4ccc(NC)cc4)cn3)OCCF)nc2)cc1 | Activity [14]: inactive; Activity [15]: inactive; Activity [16]: Active; Activity [17]: Active; Activity [18]: Active; Activity [19]: Active
13 | 2.34 % ID/g | 0.4 % ID/g | 21.2 % ID/g | 1.21 % ID/g | 9.36 % ID/g | 0.82 % ID/g | 4.77 % ID/g | 8.13 % ID/g | 21.4 % ID/g | 1.54 % ID/g | 1.3 % ID/g | 0.4 % ID/g | – | CNc1ccc(/C=C/c2ccc(OCCOCCOCCOCCOCC(COCCOCCOCCOCCOc3ccc(/C=C/c4ccc(NC)cc4)cn3)OCC[18F])nc2)cc1 | –

Reference: ChEMBL document CHEMBL2040779, “Multidentate (18)F-polypegylated styrylpyridines as imaging agents for Aβ plaques in cerebral amyloid angiopathy (CAA)” (J Med Chem, 2011)
